Published values gathered from unrelated publications.
Read-out: cell growth or viability

The CC50 of `CCOC(=O)C1=C(CN2CCC[C@@H]2C(=O)Nc2cccc(B(O)O)c2)NC(c2nccs2)=N[C@H]1c1ccc(F)cc1Br` is reported as 18.4 µM (HePAD38; CCK-8; 6 days).
With `CCOC(=O)c1cnc2c([N+](=O)[O-])cc(C(F)(F)F)cc2c1NCc1ccc(C(F)(F)F)cc1` the CC50 was roughly 9 µM (HEK293; resazurin; 72 h).
For `CCOC(=O)C1=C(CN2CCC[C@@H]2C(=O)Nc2ccc(B(O)O)cc2)NC(c2nccs2)=N[C@H]1c1ccc(F)cc1Br`, the CC50 was 26.5 µM (HePAD38; CCK-8; 6 days).
For `CC(C)[C@@H](C)Nc1nc(-c2cccs2)nc(Cl)c1-c1c(F)cc([N+](=O)[O-])cc1F`, the CC50 was 20.2 µM (HEK293; resazurin; 48 h).
`CCOc1cc(C=NNC(N)=S)ccc1OC(=O)CN1C(=O)CSC1=O` gave a viability of greater than 70% (HEK293; MTT; 40 µg/mL, 24 h).
`C#Cc1cc(F)c(-c2c(Cl)nc(-c3cccs3)nc2NCC2(C)N=N2)c(F)c1` gave a CC50 of greater than 20 µM (HEK293; resazurin; 48 h).
With `Nc1ccn([C@@H]2O[C@H](CO)[C@@H](O)C2(F)F)c(=O)n1` the viability was 83.8% (HEK293; MTT; 0.625 µg/mL, 24 h).
With `CC(C)(C)CNc1nc(-c2cccs2)nc(Cl)c1-c1c(F)cc(C#N)cc1F` the CC50 was greater than 50 µM (HEK293; resazurin; 48 h).
For `Cc1ccc(S(=O)(=O)NNc2ccc([N+](=O)[O-])cc2[N+](=O)[O-])cc1`, the viability was 82.7% (HEK293; MTT; 62.5 µg/mL).
The viability of `NC(=S)NN=Cc1ccc(OC(=O)CN2C(=O)CSC2=O)c(Cl)c1` is reported as greater than 70% (HEK293; MTT; 50 µg/mL, 24 h).
